Source: PubChem BioAssay
Lmaj promast – Leishmania major promastigote growth inhibition, primary screen; inhibition, % at 10 µM; Leishmania major promastigotes, resazurin fluorescence viability; AID 1063, 2008; 200,000 tested, 9% active; in the data active = inhibition above about 50%;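 also: promastigotes grown with compound for 44 hours at 28 °C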
m-calpain inh – inhibitors of pig calpain II, primary screen, biochemical, fluorogenic peptide substrate, 1536-well; purified calpain II, 30 min; inhibition, % at 16 µM; 220,000 tested, 0.37% active; AID 1236, 2008;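 active = inhibition above about 50%, limit read from the data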
PMI act satM6P – human PMI activators, high substrate, primary screen, biochemical, fluorescence intensity, near-saturating mannose 6-phosphate; Mannose-6-phosphate isomerase (Homo sapiens), P34949; coupled PMI enzyme assay, resazurin fluorescence, 20 min; stronger effect = higher value; 1 = untreated enzyme, 0 = substrate-free blank; activation factor at 20 µM; 190,000 tested, 0.34% active; AID 1216, 2008;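 active = activation factor of 2 or more at 20 µM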
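Test system: Human PMI in coupled enzyme assay | Input: 15 ng/mL PMI | Medium: HEPES-buffered pH 7.4 with magnesium and detergent | Compound: One concentration, 20 µM, in 1% DMSO | Incubation: Enzyme reaction with compound 20 min at room temperature | Detection: Diaphorase-driven resazurin-to-resorufin fluorescence, excitation 544, emission 590 nm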
WT yeast gro inh – growth inhibition of WT strain, primary screen, mitochondrial fusion inhibitor project, WT and mutant strains, chemical genetic; mitochondrial fusion phenotypic screen; inhibition, % at 10 µM; 190,000 tested, 2.1% active; AID 1362, 2008; in the data active = inhibition above about 58%; tested in S. cerevisiae
Rad51 HR inh – human RAD51 strand exchange inhibitors, primary screen, biochemical, fluorescence; DNA repair protein RAD51 homolog 1 (Homo sapiens), Q06609; hRad51 DNA strand exchange, fluorescence dequenching; inhibition, % at 10 µM; 200,000 tested, 0.085% active; AID 1385, 2008;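 active = inhibition above 40% at the single screening dose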;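 also: 0% = DMSO control wells and 100% = blanks with heterologous ssDNA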
Target sequence (Q06609 whole entry, looked up): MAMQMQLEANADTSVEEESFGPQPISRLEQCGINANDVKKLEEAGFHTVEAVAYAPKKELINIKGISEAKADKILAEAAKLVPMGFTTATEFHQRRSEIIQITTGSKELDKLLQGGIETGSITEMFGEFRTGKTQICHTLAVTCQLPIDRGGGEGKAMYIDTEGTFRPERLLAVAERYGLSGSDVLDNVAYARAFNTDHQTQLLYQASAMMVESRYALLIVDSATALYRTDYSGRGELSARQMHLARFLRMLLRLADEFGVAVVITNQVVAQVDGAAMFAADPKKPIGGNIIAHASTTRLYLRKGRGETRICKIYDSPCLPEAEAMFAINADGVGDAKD
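Material: human Rad51–ssDNA filaments; Probe or stimulus: labelled 47-mer dsDNA for strand exchange; Doses: single 10 µM dose; Incubation: 37 °C 15-min filament assembly, 30-min compound preincubation, 15-min exchange; Technique: FRET fluorescence dequenching, excitation 485 nm, emission 520 nm; Measure: Fluorescence-based percent inhibition, control- and blank-normalised; Benchmarks: plate control and blank wells.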
PMI act – activators of human PMI, primary screen, biochemical, fluorescence intensity, near-Km mannose 6-phosphate; Mannose-6-phosphate isomerase (Homo sapiens), P34949; activation factor at 20 µM; AID 1214, 2008; 190,000 tested, 0.005% active; purified human PMI, coupled resazurin fluorescence, 20 min; stronger effect = higher value; 1 = vehicle control, 0 substrate-free wells;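 active = activation factor of 2 or more at 20 µM, relative to plate controls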
* marks the source's active call; other numbers are inactive results. Hits are enriched below; roughly 9.8% of the tested compounds scored in any of these assays.

How did N#Cc1c(-c2ccc(Cl)cc2)ccnc1N1CCOCC1 do in these assays?
Lmaj promast: -7.3; m-calpain inh: -137.1; PMI act satM6P: 1.1; WT yeast gro inh: -4.7; Rad51 HR inh: -47.4; PMI act: 1

What do the screens show for `O=C1CC(N2CCN(C/C=C/c3ccccc3)CC2)C(=O)N1Cc1cccs1` (stereo not drawn)?
Lmaj promast: 89.3*; m-calpain inh: -6.1; PMI act satM6P: 1; WT yeast gro inh: 8.0; Rad51 HR inh: 3.6; PMI act: 1

How did COCCN(CCOC)S(=O)(=O)c1ccc(C(=O)Nc2nnc(C)o2)cc1 do in these assays?
Lmaj promast: -5.4; m-calpain inh: -37.1; PMI act satM6P: 1.1; WT yeast gro inh: 2.4; Rad51 HR inh: 10.1; PMI act: 1

How did CC(=O)c1cccc(NC(=O)c2cc(-c3ccc(C)cc3)on2)c1 do in these assays?
Lmaj promast: 62.3*; m-calpain inh: -15.9; PMI act satM6P: 0.9; WT yeast gro inh: 10.9; Rad51 HR inh: 0.4; PMI act: 0.9

How did O=C(O)C1CCN(c2ccc(Cl)nn2)CC1 do in these assays?
Lmaj promast: -5.1; m-calpain inh: -31.7; PMI act satM6P: 1; WT yeast gro inh: -6.4; Rad51 HR inh: 0.2; PMI act: 1

How did O=c1[nH]c(SCc2n[nH]c(=S)n2-c2ccccc2)nc2sc3c(c12)CCC3 do in these assays?
Lmaj promast: 0.3; m-calpain inh: -68.7; PMI act satM6P: 0.9; WT yeast gro inh: -4.9; Rad51 HR inh: 0.3; PMI act: 0.8

How did CN1CCN(CC(=O)N2CCn3c4c(c5cc(C6CCCCC6)ccc53)CCCC42)CC1 (stereo not drawn) do in these assays?
Lmaj promast: 100.5*; m-calpain inh: -60.4; PMI act satM6P: 0.9; WT yeast gro inh: 97.2; Rad51 HR inh: -3.7; PMI act: 0.9

Results for CCn1c(SCC(=O)c2c[nH]c3ccccc23)nc2cc(S(=O)(=O)N3CCOCC3)ccc21 ?
Lmaj promast: 65.7*; m-calpain inh: 21.5; PMI act satM6P: 0.9; WT yeast gro inh: -5.5; Rad51 HR inh: -16.7; PMI act: 0.9

How did Cc1cc(C)c2[nH]c(=O)c(CN(Cc3ccco3)C(=S)NCC3CCCO3)cc2c1 (stereo not drawn) do in these assays?
Lmaj promast: 87.9*; m-calpain inh: -17.6; PMI act satM6P: 0.9; WT yeast gro inh: -7.6; Rad51 HR inh: 5.9; PMI act: 0.8

Results for CC1=NN(C(N)=S)C(=O)C1N=Nc1ccc(C)cc1C (stereo not drawn) ?
Lmaj promast: 59.9*; m-calpain inh: 27.7; PMI act satM6P: 1; WT yeast gro inh: 69.9*; PMI act: 1.1

What do the screens show for `O=C(CNC(=O)c1ccccc1O)N/N=C/c1cc(Br)ccc1OC(=O)/C=C/c1ccco1`?
Lmaj promast: 68.2*; m-calpain inh: -263.8; PMI act satM6P: 1.2; WT yeast gro inh: 30.1; Rad51 HR inh: 3.5; PMI act: 1.1

How did COc1ccc(C2CCN(CC(=O)N(C)C)CC2O)cc1 (stereo not drawn) do in these assays?
Lmaj promast: -5.0; m-calpain inh: -37.1; PMI act satM6P: 0.9; WT yeast gro inh: -21.6; Rad51 HR inh: 20.4; PMI act: 1

Results for COc1ccc(/C=N/NC(=O)C2(C)NC(C)(C)Cc3ccccc32)cc1 (stereo not drawn) ?
Lmaj promast: -6.3; m-calpain inh: -2.2; PMI act satM6P: 1; WT yeast gro inh: 14.4; PMI act: 0.9

What do the screens show for `CC1CCCC(NC(=O)CSc2nnnn2C)C1C` (stereo not drawn)?
Lmaj promast: -2.7; m-calpain inh: -49.7; PMI act satM6P: 1; WT yeast gro inh: 13.2; Rad51 HR inh: 3.4; PMI act: 0.9

What do the screens show for `O=C(COC(=O)/C=C/c1nc2ccccc2s1)Nc1cccc(Cl)c1Cl`?
Lmaj promast: 58.8*; m-calpain inh: 12.9; PMI act satM6P: 1.1; WT yeast gro inh: 7.2; Rad51 HR inh: -7.3; PMI act: 1.1

What do the screens show for `Cc1cc(C)c(C)c(OCCOCCNCc2ccccc2)c1`?
Lmaj promast: 77.0*; m-calpain inh: -8.7; PMI act satM6P: 1; WT yeast gro inh: 26.2; Rad51 HR inh: -34.5; PMI act: 0.9

Results for CC1CCN(CCOCCOc2ccc(Br)cc2Cl)CC1 ?
Lmaj promast: 98.9*; m-calpain inh: -8.4; PMI act satM6P: 1.2; WT yeast gro inh: 43.2; Rad51 HR inh: -34.4; PMI act: 1.1

Results for CCN(CC)CC#CC(OC)(c1ccccc1)c1ccccc1 ?
Lmaj promast: 64.3*; m-calpain inh: -16.3; PMI act satM6P: 0.8; WT yeast gro inh: 10.7; Rad51 HR inh: 5.1; PMI act: 0.9

How did O=C(CCS(=O)(=O)Cc1ccc(Cl)cc1)NCCCN1CCOCC1 do in these assays?
Lmaj promast: 88.9*; m-calpain inh: 9.4; PMI act satM6P: 1; WT yeast gro inh: 11.4; Rad51 HR inh: 8.5; PMI act: 0.9

How did C=CCOc1ccc(C2C(C#N)=C(N)N(Nc3ccccc3)C3=C2C(=O)CCC3)cc1OC (stereo not drawn) do in these assays?
Lmaj promast: 96.2*; m-calpain inh: -76.2; PMI act satM6P: 0.7; WT yeast gro inh: -22.9; Rad51 HR inh: -3.2; PMI act: 0.9

What do the screens show for `Cc1ccc2c(c1)c1c3n2CCN(C(=O)CN2CCN(C)CC2)C3CCC1` (stereo not drawn)?
Lmaj promast: 20.6; m-calpain inh: -33.8; PMI act satM6P: 0.8; WT yeast gro inh: 2.6; Rad51 HR inh: 2.0; PMI act: 1.1

Results for CCOc1ccc(CC(=O)OCn2nnc3ccccc3c2=O)cc1 ?
Lmaj promast: -4.2; m-calpain inh: 65.9*; PMI act satM6P: 1; WT yeast gro inh: -50.2; Rad51 HR inh: 18.2; PMI act: 1.1

Results for CC(=O)N1N=C(c2cccc([N+](=O)[O-])c2)OC1c1ccc(Br)cc1 (stereo not drawn) ?
m-calpain inh: 1.6; Rad51 HR inh: 16.8

What do the screens show for `c1ccc(CC2CCN(c3ncnc4sccc34)CC2)cc1`?
Lmaj promast: 20.3; m-calpain inh: 39.7; PMI act satM6P: 1; WT yeast gro inh: 63.4*; Rad51 HR inh: -21.7; PMI act: 1

How did O=C(Nc1nnc(-c2ccc(F)cc2)s1)Nc1ccccc1F do in these assays?
m-calpain inh: -14.9; Rad51 HR inh: -19.1

What do the screens show for `S=C1NCCc2ccc(Cl)cc2C1c1ccccc1Cl` (stereo not drawn)?
Lmaj promast: 5.4; m-calpain inh: -14.8; PMI act satM6P: 1; WT yeast gro inh: 67.9*; Rad51 HR inh: 0.8; PMI act: 0.9
